The text below walks through data of ChEMBL document CHEMBL1153440, “Hexosamine template. A platform for modulating gene expression and for sugar-based drug discovery” (2009).

The test system of assay [1] is MDA-MB-231. Kind of assay: Increase in sialic acid production in human MDA-MB-231 cells by periodate-resorcinal assay. The assay is classed as functional, cell-based.
In assay [2] the test system is MDA-MB-231. Kind of assay: Suppression of MUC1 mRNA expression in human MDA-MB-231 cells by qRT-PCR. It counts as functional, cell-based.
Assay [3] relates to MDA-MB-231. Description: Increase in VEGFA mRNA expression in human MDA-MB-231 cells after 3 days by qRT-PCR. It counts as functional, cell-based. Background: In qPCR the cycle at which signal appears reflects the starting amount.
Assay [4] concerns MDA-MB-231. Kind of assay: Increase in ID1 mRNA expression in human MDA-MB-231 cells after 3 days by qRT-PCR. It counts as functional, cell-based.
The subject of assay [5] is MDA-MB-231. Description: Increase in NQO1 mRNA expression in human MDA-MB-231 cells after 3 days by qRT-PCR. The assay is classed as functional, cell-based.
Assay [6] relates to MDA-MB-231. Kind of assay: Increase in TGF-beta1 mRNA expression in human MDA-MB-231 cells after 3 days by qRT-PCR. The assay is classed as functional, cell-based.
Assay [7] relates to MDA-MB-231. Kind of assay: Growth inhibition of human MDA-MB-231 cells. The assay is classed as functional, cell-based.
Assay [8] relates to MDA-MB-231. Kind of assay: Increase in ID1 mRNA expression in human MDA-MB-231 cells at 45 uM after 3 days by qRT-PCR. It counts as functional, cell-based.
For assay [9], the system named is HCT-116. Kind of assay: Decrease in EGR1 mRNA expression in human HCT116 cells after 3 days by qRT-PCR. The assay is classed as functional, cell-based.
In assay [10] the test system is MDA-MB-231. Description: Increase in NQO1 mRNA expression in human MDA-MB-231 cells at 60 uM after 3 days by qRT-PCR. It counts as functional, cell-based.
Assay [11] deals with HCT-116. Description: Decrease in EGR1 protein expression in human HCT116 cells after 24 hrs by Western blotting. The assay is classed as functional, cell-based. Put shortly:
(§1)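 Treated cells (3 days unless stated; HCT-116 also 24 h) washed in ice-cold PBS, lysed in RIPA with protease inhibitors; equal protein (5–20 μg, BCA) run on 4–15% Tris-HCl gel, transferred to nitrocellulose, blocked in 5% milk/TBST, primary antibody 2 h RT or overnight 4 °C, HRP secondary 1 h; chemiluminescence, densitometry. β-actin antibody also used. Two independent experiments.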

The test system of assay [12] is HCT-116. Kind of assay: Increase in EGR1 protein expression in human HCT116 cells after 3 days by Western blotting. It counts as functional, cell-based. Put shortly: as §1
Background: A western blot detects proteins with antibodies after separation by electrophoresis.

Assay [13] deals with MDA-MB-231. Description: Increase in TGF-beta1 mRNA expression in human MDA-MB-231 cells at 45 uM after 3 days by qRT-PCR. The assay is classed as functional, cell-based.
Assay [14] deals with MDA-MB-231. Kind of assay: Increase in NQO1 mRNA expression in human MDA-MB-231 cells at 45 uM after 3 days by qRT-PCR. The assay is classed as functional, cell-based.
Assay [15] has as its system MDA-MB-231. Kind of assay: Suppression of TP53 mRNA expression in human MDA-MB-231 cells at 60 uM after 3 days by qRT-PCR. It counts as functional, cell-based.
The subject of assay [16] is HCT-116. Kind of assay: Increase in EGR1 mRNA expression in human HCT116 cells after 24 hrs by qRT-PCR. The assay is classed as functional, cell-based.
The subject of assay [17] is HCT-116. Kind of assay: Suppression of TP53 protein expression in human HCT116 cells at 20 uM after 3 days by Western blotting. It counts as functional, cell-based. Put shortly:
as §1

Assay [18] relates to HCT-116. Description: Growth inhibition of human HCT116 cells after 3 days. The assay is classed as functional, cell-based. Put shortly: (§2)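 Cells seeded in 6-well plates (MDA-MB-231 2.0–2.7×10^5, HCT-116 1.0×10^5 cells/well) with analog in ethanol (vehicle <0.5% v/v), grown 3 days at 37 °C, 5% CO2; cell numbers by Coulter particle counter, two 100 μl counts per sample.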

Assay [19] concerns MDA-MB-231. Description: Increase in VEGFA mRNA expression in human MDA-MB-231 cells at 45 uM after 3 days by qRT-PCR. The assay is classed as functional, cell-based.
In assay [20] the test system is MDA-MB-231. Kind of assay: Increase in ID1 mRNA expression in human MDA-MB-231 cells at 75 uM after 3 days by qRT-PCR. The assay is classed as functional, cell-based.
The test system of assay [21] is MDA-MB-231. Description: Increase in ID1 mRNA expression in human MDA-MB-231 cells at 60 uM after 3 days by qRT-PCR. The assay is classed as functional, cell-based.
The test system of assay [22] is MDA-MB-231. Kind of assay: Increase in VEGFA mRNA expression in human MDA-MB-231 cells at 60 uM after 3 days by qRT-PCR. It counts as functional, cell-based.
Assay [23] concerns HCT-116. Kind of assay: Increase in HPSE protein level in human HCT116 cells at 20 uM after 3 days by Western blotting. The assay is classed as functional. Put shortly: as §1
The test system of assay [24] is MDA-MB-231. Kind of assay: Increase in EGR1 mRNA expression in human MDA-MB-231 cells at 45 uM after 3 days by qRT-PCR relative to control. The assay is classed as functional.
Assay [25] deals with HCT-116. Kind of assay: Decrease in TP53 protein expression in human HCT116 cells assessed as protein levels at 25 uM after 3 days by Western blotting. It counts as functional. Also on record: scale not given: the % may be the effect or the level left. Put shortly:
as §1

For assay [26], the system named is MDA-MB-231. Kind of assay: Suppression of TP53 mRNA expression in human MDA-MB-231 cells at 75 uM after 3 days by qRT-PCR. It counts as functional, cell-based.
Assay [27] has as its system MDA-MB-231. Kind of assay: Decrease in TP53 protein level in human MDA-MB-231 cells at 15 uM after 3 days by Western blotting. It counts as functional, cell-based. The method, boiled down:
as §1

The test system of assay [28] is MDA-MB-231. Kind of assay: Increase in EGR1 mRNA expression in human MDA-MB-231 cells at 60 uM after 3 days by qRT-PCR relative to control. It counts as functional.
Assay [29] concerns HCT-116. Description: Decrease in TP53 protein expression in human HCT116 cells assessed as protein levels at 20 uM after 3 days by Western blotting. It counts as functional. Also on record: scale not given: the % may be the effect or the level left. Put shortly: as §1
Assay [30] deals with MDA-MB-231. Description: Increase in TGF-beta1 mRNA expression in human MDA-MB-231 cells at 75 uM after 3 days by qRT-PCR. The assay is classed as functional, cell-based.
Assay [31] concerns MDA-MB-231. Description: Increase in EGR1 mRNA expression in human MDA-MB-231 cells at 75 uM after 3 days by qRT-PCR relative to control. The assay is classed as functional.
In assay [32] the test system is MDA-MB-231. Kind of assay: Increase in NQO1 mRNA expression in human MDA-MB-231 cells at 75 uM after 3 days by qRT-PCR. It counts as functional, cell-based.
In assay [33] the test system is MDA-MB-231. Description: Decrease in EGR1 protein expression in human MDA-MB-231 cells at >45 uM after 3 days by Western blotting relative to control. The assay is classed as functional. Put shortly:
as §1

Assay [34] deals with HCT-116. Kind of assay: Increase in HPSE protein level in human HCT116 cells at 25 uM after 3 days by Western blotting. It counts as functional. Put shortly: as §1
Assay [35] relates to MDA-MB-231. Kind of assay: Increase in VEGFA mRNA expression in human MDA-MB-231 cells at 75 uM after 3 days by qRT-PCR. It counts as functional, cell-based.
Assay [36] relates to HCT-116. Description: Suppression of TP53 protein expression in human HCT116 cells at 25 uM after 3 days by Western blotting. It counts as functional, cell-based. Put shortly: as §1
Assay [37] deals with HCT-116. Description: Decrease in TP53 mRNA level in human HCT116 cells at >=15 uM after 3 days by qRT-PCR.
Assay [38] relates to MDA-MB-231. Description: Growth inhibition of human MDA-MB-231 cells after 3 days. The assay is classed as functional, cell-based. Put shortly:
as §2

The test system of assay [39] is MDA-MB-231. Kind of assay: Increase in TGF-beta1 mRNA expression in human MDA-MB-231 cells at 60 uM after 3 days by qRT-PCR. The assay is classed as functional, cell-based.

Activity calls are given as the source filed them. The rule behind the calls is not given here.

As for `CCCC(=O)OC[C@H]1OC(OC(=O)CCC)[C@@H](NC(C)=O)[C@@H](OC(=O)CCC)[C@@H]1OC(=O)CCC` (some centres undefined), in the assay on MDA-MB-231 [1], the outcome was Active.

In the case of `CC(=O)N[C@@H]1C(OC(C)=O)O[C@H](COC(C)=O)[C@@H](OC(C)=O)[C@@H]1OC(C)=O` (some centres undefined), the outcome in the assay with MDA-MB-231 [1] and in the assay on MDA-MB-231 [2] was Active.

Turning to `CCCC(=O)OC1O[C@H](CO)[C@@H](OC(=O)CCC)[C@H](OC(=O)CCC)[C@@H]1NC(C)=O` (some centres undefined), the result in the assay with MDA-MB-231 [3], with MDA-MB-231 [4], in the assay on MDA-MB-231 [5] and with MDA-MB-231 [6] was inactive.

For the compound `CCCC(=O)OC1O[C@H](COC(C)=O)[C@@H](OC(C)=O)[C@H](OC(C)=O)[C@@H]1NC(C)=O` (some centres undefined), the outcome in the assay on MDA-MB-231 [1] and with MDA-MB-231 [7] was Active.

On to `CCCC(=O)OC[C@H]1OC(OC(C)=O)[C@@H](NC(C)=O)[C@@H](OC(C)=O)[C@@H]1OC(C)=O` (some centres undefined), for which the result with MDA-MB-231 [1], with MDA-MB-231 [2] and in the assay with MDA-MB-231 [7] was Active.

Consider `CCCC(=O)OC[C@H]1OC(O)[C@@H](NC(C)=O)[C@@H](OC(=O)CCC)[C@@H]1OC(=O)CCC` (some centres undefined), for which the outcome with MDA-MB-231 [8], in the assay on HCT-116 [9], in the assay with MDA-MB-231 [10], in the assay on HCT-116 [11], in the assay with HCT-116 [12] and in the assay with MDA-MB-231 [13] was Active. The outcome in the assay with MDA-MB-231 [14], in the assay on MDA-MB-231 [15], with HCT-116 [16], in the assay on HCT-116 [17], with HCT-116 [18] and with MDA-MB-231 [19] was Active. The outcome with MDA-MB-231 [21], with MDA-MB-231 [22], in the assay with MDA-MB-231 [26], with MDA-MB-231 [27], in the assay on HCT-116 [36] and in the assay with HCT-116 [37] was Active. The outcome with MDA-MB-231 [38] and in the assay on MDA-MB-231 [39] was Active. The outcome in the assay with MDA-MB-231 [20], in the assay on MDA-MB-231 [30], with MDA-MB-231 [32] and with MDA-MB-231 [35] was inactive. The “fold change (FC)” value with HCT-116 [23] is reported as “>=50”; with MDA-MB-231 [24], 2; in the assay on MDA-MB-231 [28], 25; in the assay on MDA-MB-231 [31], 25; in the assay on MDA-MB-231 [33], 2; in the assay with HCT-116 [34], “>=50”. Besides, the Activity entry with HCT-116 [25] and with HCT-116 [29] was “<=5%” each time.
